Test results: ChEMBL document CHEMBL1130344, “Discovery of TBC11251, a potent, long acting, orally active endothelin receptor-A selective antagonist” (J Med Chem, 1997)
Active and inactive are the calls of the source. No cut-off for these calls is given here.

Tests used:
Endothelin-1 receptor [1] = biological target: T1, Endothelin-1 receptor (Homo sapiens, UniProt P25101); assay: In vitro inhibition of endothelin binding to human Endothelin A receptor using [125I]-labeled ET-1 competition assay
T1 sequence (P25101 whole entry): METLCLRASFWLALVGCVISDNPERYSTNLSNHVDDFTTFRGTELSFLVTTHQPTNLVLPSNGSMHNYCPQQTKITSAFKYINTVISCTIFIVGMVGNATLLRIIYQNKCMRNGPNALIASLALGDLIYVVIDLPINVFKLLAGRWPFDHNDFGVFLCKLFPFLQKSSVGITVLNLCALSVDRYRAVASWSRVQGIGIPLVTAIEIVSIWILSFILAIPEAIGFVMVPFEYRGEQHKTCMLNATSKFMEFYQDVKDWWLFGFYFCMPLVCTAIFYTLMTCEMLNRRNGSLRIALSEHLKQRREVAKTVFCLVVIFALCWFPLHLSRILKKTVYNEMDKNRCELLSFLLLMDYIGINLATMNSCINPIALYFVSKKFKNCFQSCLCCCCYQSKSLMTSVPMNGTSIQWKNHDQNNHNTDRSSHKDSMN
Method in brief: (§1)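 Membranes in 30 mM HEPES pH 7.4 with 150 mM NaCl, 5 mM MgCl2 and 0.05% bacitracin: […] for ET_B (ET_B from COS 7 cells transfected with human ET_B DNA). Competition against 4 pM [125I]ET-1, 0.25% DMSO final, in triplicate, for 16–18 h at 24 °C. Nonspecific binding with 100 nM ET-1. Bound radioactivity gamma-counted after centrifugation.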

[2] = biological target: T2, Endothelin receptor type B (Homo sapiens, UniProt P24530); assay: In vitro inhibition of endothelin binding to human Endothelin B receptor using [125I]-labeled ET-1 competition assay; method in brief: as §1
T2 sequence (P24530 whole entry): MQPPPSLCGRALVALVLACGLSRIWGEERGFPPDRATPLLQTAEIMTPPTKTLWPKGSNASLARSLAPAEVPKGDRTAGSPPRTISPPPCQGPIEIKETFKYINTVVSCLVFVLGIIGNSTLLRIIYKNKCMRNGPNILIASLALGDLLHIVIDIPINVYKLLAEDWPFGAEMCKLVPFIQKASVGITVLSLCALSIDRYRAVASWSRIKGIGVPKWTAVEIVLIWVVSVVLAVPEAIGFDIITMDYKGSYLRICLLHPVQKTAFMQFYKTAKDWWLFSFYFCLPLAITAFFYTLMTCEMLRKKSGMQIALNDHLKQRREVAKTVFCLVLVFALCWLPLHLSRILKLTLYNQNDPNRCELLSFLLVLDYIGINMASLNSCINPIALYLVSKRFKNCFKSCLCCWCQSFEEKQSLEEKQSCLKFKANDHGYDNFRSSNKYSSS

Rattus norvegicus [3] = assay: The compound was tested in vivo for percent inhibition in ET-1 challenge in rats at 15 mg/kg; format: functional
Method in brief: (§2)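 Male Sprague–Dawley rats (250–350 g) were cannulated (femoral artery/vein) under methohexital, then restrained conscious with 60 min recovery. Autonomic blockade used iv atropine methyl nitrate 3 mg/kg plus propranolol 2 mg/kg. Vehicle was 1 M Tris base or sodium bicarbonate.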

[4] = Phosphoinositol hydrolysis in TE671 or transfected cos 7 cells; format: functional, cell-based; conditions: read-out: pA2 (converted)
Method in brief: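 TE 671 or transfected COS 7 cells were grown to confluence, then labelled for 16 h with [3H]myoinositol in inositol-free RPMI with 10% inositol-free FCS at 37 °C, 6% CO2. They were preincubated 10 min in LiCl-containing HEPES buffer pH 7.4 ± test compound, then given ET-1 at varying concentrations for 45 min. Inositol phosphates were extracted with ice-cold methanol (Berridge method), and well protein was measured by BCA.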

[5] = Oral bioavailability in rat; format: ADME, organism-based; conditions: in vivo
Method in brief: (§3)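 Rats (48 h post-surgery recovery) received 20–50 mg/kg at 1 mL/kg iv or 10 mL/kg po. Serial caudal-vein blood samples were taken over 24 h, and plasma was stored at -20 °C until assay. Bioavailability came from comparing dose and AUC.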

[6] = Serum half life in rat; format: ADME, organism-based; method in brief: as §3
Rattus norvegicus [7] = assay: The compound was tested in vivo for percent inhibition in ET-1 challenge in rats at 15 mg/kg; not active; format: functional, organism-based; parameters: dose 15 mg/kg; method in brief: as §2
Rattus norvegicus [8] = assay: The compound was tested in vivo for percent inhibition in ET-1 challenge in rats at 60 mg/kg; format: functional; method in brief: as §2
[9] = Oral bioavailability in dog; format: ADME, organism-based, Canis lupus familiaris; conditions: in vivo
Method in brief: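 Dogs (7 days post-surgery recovery) were dosed iv at 1 mL/kg via the right saphenous vein, or by oral gavage at 2 mL/kg plus an aqueous flush after overnight fasting. Routes were crossed over 7 days later. Plasma levels were followed over 24 h, and bioavailability came from comparing dose and AUC.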

Rattus norvegicus [10] = assay: In vivo efficacy in acute hypoxia induced pulmonary hypertension in rats following intravenous administration; format: functional, organism-based
Rattus norvegicus [11] = assay: In vivo efficacy in acute hypoxia induced pulmonary hypertension in rats following oral administration; format: functional, organism-based
Endothelin-1 receptor [12] = biological target: T1, Endothelin-1 receptor; assay: Binding affinity against human Endothelin A receptor
[13] = The serum half life of the compound; format: ADME, cell-free

SMILES | IC50 (Endothelin-1 receptor [1]) | IC50 [2] | also measured
Cc1noc(NS(=O)(=O)c2ccsc2C(=O)N2CCN(Cc3ccc4c(c3)OCO4)CC2)c1Cl | 19600 nM |  | 
Cc1ccc(CC(=O)c2sccc2S(=O)(=O)Nc2onc(C)c2Cl)c(C)c1 | 0.97 nM |  | 
COc1cccc(CC(=O)c2sccc2S(=O)(=O)Nc2onc(C)c2Cl)c1 | 30 nM | 19100 nM | 
Cc1noc(NS(=O)(=O)c2ccsc2/C(Cc2ccc3c(c2)OCO3)=N\O)c1Cl | 1100 nM | 4200 nM | 
Cc1noc(NS(=O)(=O)c2ccsc2C2(Cc3ccc4c(c3)OCO4)OCCO2)c1Cl | 123 nM | 2100 nM | 
CC#N.Cc1noc(NS(=O)(=O)c2ccsc2C(=O)Cc2cc3c(cc2C#N)OCO3)c1Cl | 1.3 nM | 723 nM | inhibition in vivo at 15 mg/kg (Rattus norvegicus [3]): 52%; Kb [4]: 10 nM
Cc1noc(NS(=O)(=O)c2ccsc2C(=O)NC(=O)c2ccc3c(c2)OCO3)c1Br | 887 nM | 37200 nM | 
Cc1ccc(CC(=O)c2sccc2S(=O)(=O)Nc2onc(C)c2C)cc1 | 27 nM | 29200 nM | 
Cc1noc(NS(=O)(=O)c2ccsc2C(=O)c2ccc3c(c2)OCO3)c1Br | 2000 nM | 15400 nM | 
Cc1cc2c(cc1CC(=O)c1sccc1S(=O)(=O)Nc1onc(C)c1C)OCO2 |  |  | bioavailability [5]: 100%; half-life [6]: 7 h; inhibition in vivo at 15 mg/kg (Rattus norvegicus [3]): 33%
Cc1ccc(NC(=O)c2sccc2S(=O)(=O)Nc2onc(C)c2Cl)cc1 |  |  | bioavailability [5]: 0%; half-life [6]: < 0.5 h; inhibition (Rattus norvegicus [7]): inactive
COc1cc(C#N)c(NC(=O)c2sccc2S(=O)(=O)Nc2onc(C)c2Cl)cc1OC |  |  | bioavailability [5]: 2%; half-life [6]: < 0.15 h; inhibition in vivo at 15 mg/kg (Rattus norvegicus [3]): 50%
Cc1noc(NS(=O)(=O)c2ccsc2C(=O)Nc2ccc3c(c2C#N)OCO3)c1Cl | 3.4 nM | 40400 nM | bioavailability [5]: 8%; half-life [6]: 2.5 h; inhibition in vivo at 15 mg/kg (Rattus norvegicus [3]): 8%
Cc1noc(NS(=O)(=O)c2ccsc2C(=O)Nc2ccc3c(c2C)OCO3)c1Cl | 3 nM | 355000 nM | inhibition in vivo at 15 mg/kg (Rattus norvegicus [3]): 14%
Cc1cc2c(cc1CC(=O)c1sccc1S(=O)(=O)Nc1noc(C)c1Cl)OCO2 |  | 3900 nM | Kb [4]: 3.39 nM
Cc1noc(NS(=O)(=O)c2ccsc2C(=O)Nc2ccc3c(c2)OCO3)c1Br |  |  | bioavailability [5]: 0%; half-life [6]: < 0.5 h; inhibition (Rattus norvegicus [7]): inactive
Cc1noc(NS(=O)(=O)c2ccsc2C(=O)Cc2ccc3c(c2)OCO3)c1Cl | 18 nM | 7000 nM | bioavailability [5]: 30%; half-life [6]: 1.5 h; inhibition in vivo at 60 mg/kg (Rattus norvegicus [8]): 41%; Kb [4]: 178 nM
Cc1noc(NS(=O)(=O)c2ccsc2C(=O)Cc2ccc3c(c2)OCO3)c1Br | 14 nM |  | 
CC(=O)c1c(NC(=O)c2sccc2S(=O)(=O)Nc2onc(C)c2Cl)ccc2c1OCO2 | 10 nM | 32600 nM | bioavailability [5]: 27%; half-life [6]: 2.5 h; inhibition in vivo at 15 mg/kg (Rattus norvegicus [3]): 18%
Cc1noc(NS(=O)(=O)c2ccsc2C(Cc2ccc3c(c2)OCO3)N(C)C)c1Cl (stereo not given) | 21000 nM | > 100000 nM | 
Cc1noc(NS(=O)(=O)c2ccsc2C(O)Cc2ccc3c(c2)OCO3)c1Cl (stereo not given) | 56 nM | 15700 nM | 
Cc1cc2c(cc1CC(=O)c1sccc1S(=O)(=O)Nc1onc(C)c1Cl)OCO2 [SITAXENTAN] | 1.4 nM | 9800 nM | bioavailability [9]: 90%; EC50 (Rattus norvegicus [10]): 0.5 mg/kg; EC50 (Rattus norvegicus [11]): 1 mg/kg; bioavailability [5]: 60%; half-life [6]: 6.7 h; inhibition in vivo at 15 mg/kg (Rattus norvegicus [3]): 41%; Ki (Endothelin-1 receptor [12]): 0.43 nM; Kb [4]: 10 nM
Cc1ccc(C)c(CC(=O)c2sccc2S(=O)(=O)Nc2onc(C)c2Cl)c1 | 7.2 nM |  | 
Cc1noc(NS(=O)(=O)c2ccsc2C(C)(O)Cc2ccc3c(c2)OCO3)c1Cl (stereo not given) | 22200 nM | > 100000 nM | 
Cc1ccc(CC(=O)c2sccc2S(=O)(=O)Nc2onc(C)c2Br)cc1 | 20 nM |  | 
Cc1ccc(CC(=O)c2sccc2S(=O)(=O)Nc2onc(C)c2Br)c(C)c1 | 0.76 nM | 3500 nM | 
COc1ccc(NC(=O)c2sccc2S(=O)(=O)Nc2onc(C)c2Cl)c(C)c1 |  |  | half-life [13]: < 9 min; inhibition in vivo at 15 mg/kg (Rattus norvegicus [3]): 33%
Cc1noc(NS(=O)(=O)c2ccsc2C(=O)Cc2ccc3c(c2)OCO3)c1C |  | 27200 nM | 
